Values belong to the molecule of their own block, whether it stands above or below them.
Legend:
[1] = biological target: T1, Fatty-acid amide hydrolase 1 (Rattus norvegicus, UniProt P97612); test: Inhibition of rat recombinant FAAH expressed in Escherichia coli using [14C]oleamide as substrate assessed as oleic acid formation by Dixon plot analysis
T1 sequence (P97612 whole entry): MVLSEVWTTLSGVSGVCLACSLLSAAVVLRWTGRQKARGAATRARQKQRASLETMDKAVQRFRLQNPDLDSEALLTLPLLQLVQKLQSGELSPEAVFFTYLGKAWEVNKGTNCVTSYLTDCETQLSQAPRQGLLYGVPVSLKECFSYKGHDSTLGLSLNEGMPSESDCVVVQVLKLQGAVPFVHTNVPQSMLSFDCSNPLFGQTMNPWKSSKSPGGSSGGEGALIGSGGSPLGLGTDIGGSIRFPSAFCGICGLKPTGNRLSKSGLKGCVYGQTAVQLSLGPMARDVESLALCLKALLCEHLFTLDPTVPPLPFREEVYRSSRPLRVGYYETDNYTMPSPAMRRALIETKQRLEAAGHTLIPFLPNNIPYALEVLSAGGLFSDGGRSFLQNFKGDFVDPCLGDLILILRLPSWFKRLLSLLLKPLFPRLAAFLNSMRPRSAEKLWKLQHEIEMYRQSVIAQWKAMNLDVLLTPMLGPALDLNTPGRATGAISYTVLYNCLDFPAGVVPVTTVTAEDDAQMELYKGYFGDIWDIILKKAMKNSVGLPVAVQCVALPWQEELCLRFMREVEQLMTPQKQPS

[2] = biological target: T2, Monoglyceride lipase (Mus musculus, UniProt O35678); test: Inhibition of mouse brain MAGL incubated for 10 mins prior to rhodamine-tagged fluorophosphonate addition measured after 10 mins by SDS-PAGE
T2 sequence (O35678 whole entry): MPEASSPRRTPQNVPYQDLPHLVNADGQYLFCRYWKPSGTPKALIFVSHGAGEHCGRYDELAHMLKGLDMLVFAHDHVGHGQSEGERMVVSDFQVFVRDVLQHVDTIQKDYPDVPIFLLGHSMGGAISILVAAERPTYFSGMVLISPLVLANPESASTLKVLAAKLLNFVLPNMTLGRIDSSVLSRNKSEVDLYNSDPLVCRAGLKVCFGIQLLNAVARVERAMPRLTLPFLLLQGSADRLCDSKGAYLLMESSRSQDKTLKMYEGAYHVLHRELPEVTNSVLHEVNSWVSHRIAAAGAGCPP
How it was run: (§1)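 Mouse brain tissue was Dounce-homogenized in PBS pH 7.5, cleared at 1,400 g for 5 min, then split at 64,000 g for 45 min into soluble and membrane fractions. Proteome at 1 mg/mL in PBS was preincubated with inhibitor from DMSO stock for 10 min, then exposed to FP-rhodamine at 100 nM for 10 min at 25 °C. Gel bands were scanned and integrated relative to a DMSO control. IC50 came from dose-response curves, three trials per concentration.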

[3] = biological target: T3, Fatty-acid amide hydrolase 1 (Mus musculus, UniProt O08914); test: Inhibition of mouse brain FAAH incubated for 10 mins prior to rhodamine-tagged fluorophosphonate addition measured after 10 mins by SDS-PAGE; how it was run: as §1
T3 sequence (O08914 whole entry): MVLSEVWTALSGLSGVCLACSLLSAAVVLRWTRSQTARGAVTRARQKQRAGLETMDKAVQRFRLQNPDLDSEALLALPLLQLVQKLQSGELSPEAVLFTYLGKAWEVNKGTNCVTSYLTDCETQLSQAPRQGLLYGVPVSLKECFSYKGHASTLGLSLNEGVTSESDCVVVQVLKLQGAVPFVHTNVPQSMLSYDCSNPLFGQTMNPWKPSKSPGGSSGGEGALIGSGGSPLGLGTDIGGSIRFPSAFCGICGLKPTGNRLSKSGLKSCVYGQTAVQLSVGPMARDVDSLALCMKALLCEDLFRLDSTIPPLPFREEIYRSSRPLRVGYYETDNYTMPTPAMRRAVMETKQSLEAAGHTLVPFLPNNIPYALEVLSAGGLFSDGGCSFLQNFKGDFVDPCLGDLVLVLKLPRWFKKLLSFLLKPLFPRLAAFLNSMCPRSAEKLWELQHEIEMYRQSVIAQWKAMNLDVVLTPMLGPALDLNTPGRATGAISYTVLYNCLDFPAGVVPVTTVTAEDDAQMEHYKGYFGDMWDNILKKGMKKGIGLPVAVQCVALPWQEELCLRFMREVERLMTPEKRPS

[4] = species on record: Mus musculus; test: Selectivity ratio of IC50 for mouse brain KIAA1363 to mouse brain FAAH
[5] = species on record: Mus musculus; test: Selectivity ratio of IC50 for mouse brain MAGL to mouse brain FAAH
[6] = biological target: T4, Monoacylglycerol lipase ABHD6 (Mus musculus, UniProt Q8R2Y0); test: Inhibition of mouse brain ABHD6 incubated for 10 mins prior to rhodamine-tagged fluorophosphonate addition measured after 10 mins by SDS-PAGE; format: tissue-based; how it was run: as §1
T4 sequence (Q8R2Y0 whole entry): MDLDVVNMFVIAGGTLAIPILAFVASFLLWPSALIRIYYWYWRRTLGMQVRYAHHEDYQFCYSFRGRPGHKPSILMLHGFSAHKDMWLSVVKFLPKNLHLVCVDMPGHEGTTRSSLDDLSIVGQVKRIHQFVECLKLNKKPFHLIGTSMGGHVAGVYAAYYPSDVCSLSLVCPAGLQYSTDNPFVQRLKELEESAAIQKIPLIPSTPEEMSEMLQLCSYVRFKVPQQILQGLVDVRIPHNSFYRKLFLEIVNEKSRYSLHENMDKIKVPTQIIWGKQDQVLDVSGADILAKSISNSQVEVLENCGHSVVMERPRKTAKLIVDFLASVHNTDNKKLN

[7] = species on record: Mus musculus; test: Selectivity ratio of IC50 for mouse brain ABHD6 to mouse brain FAAH
[8] = biological target: T5, Neutral cholesterol ester hydrolase 1 (Mus musculus, UniProt Q8BLF1); test: Inhibition of mouse brain KIAA1363 incubated for 10 mins prior to rhodamine-tagged fluorophosphonate addition measured after 10 mins by SDS-PAGE; how it was run: as §1
T5 sequence (Q8BLF1 whole entry): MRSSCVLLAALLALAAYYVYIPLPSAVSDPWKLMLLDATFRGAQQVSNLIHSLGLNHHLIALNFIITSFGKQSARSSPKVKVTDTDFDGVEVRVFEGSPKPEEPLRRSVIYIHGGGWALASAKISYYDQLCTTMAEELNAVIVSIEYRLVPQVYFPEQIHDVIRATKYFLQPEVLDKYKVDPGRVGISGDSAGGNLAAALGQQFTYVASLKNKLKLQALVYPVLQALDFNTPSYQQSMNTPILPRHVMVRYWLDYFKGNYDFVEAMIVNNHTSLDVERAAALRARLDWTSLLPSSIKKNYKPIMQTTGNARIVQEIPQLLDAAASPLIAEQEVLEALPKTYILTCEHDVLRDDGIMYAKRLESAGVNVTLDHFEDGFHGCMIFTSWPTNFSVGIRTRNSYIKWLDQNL

[9] = biological target: T6, Fatty-acid amide hydrolase 1 (Homo sapiens, UniProt O00519); test: Reversible inhibition of FAAH (unknown origin)
T6 sequence (O00519 whole entry): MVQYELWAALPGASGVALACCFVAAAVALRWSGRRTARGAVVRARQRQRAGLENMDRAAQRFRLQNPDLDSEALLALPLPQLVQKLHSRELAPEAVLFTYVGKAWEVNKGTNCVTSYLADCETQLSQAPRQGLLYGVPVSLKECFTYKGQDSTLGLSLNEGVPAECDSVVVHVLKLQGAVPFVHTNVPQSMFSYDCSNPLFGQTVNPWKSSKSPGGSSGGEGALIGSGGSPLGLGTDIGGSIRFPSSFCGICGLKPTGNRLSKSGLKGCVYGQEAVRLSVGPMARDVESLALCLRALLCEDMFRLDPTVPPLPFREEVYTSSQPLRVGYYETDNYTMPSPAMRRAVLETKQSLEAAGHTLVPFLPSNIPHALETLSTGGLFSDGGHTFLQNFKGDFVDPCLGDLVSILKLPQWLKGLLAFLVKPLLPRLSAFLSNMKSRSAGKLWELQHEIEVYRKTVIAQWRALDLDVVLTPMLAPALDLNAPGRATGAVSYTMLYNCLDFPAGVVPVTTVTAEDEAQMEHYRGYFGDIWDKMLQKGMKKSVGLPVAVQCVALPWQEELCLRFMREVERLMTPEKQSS

SMILES: O=C(c1ncc(-c2ccccn2)o1)[C@H]1COc2cc(OCc3ccccc3)ccc2C1
- Ki [1]: 18 nM

SMILES: O=C(c1ncco1)C1CCc2cc(Oc3ccccc3)ccc2O1 (single isomer, unassigned; enantiomer 1)
- Ki [1]: 17 nM

SMILES: COC(=O)c1cccc(-c2cnc(C(=O)[C@H]3COc4cc(Oc5ccccc5)ccc4C3)o2)n1
- Ki [1]: 41 nM

SMILES: O=C(c1ncc(-c2ccccn2)o1)[C@H]1CCc2cc(Oc3ccccc3)ccc2C1
- Ki [1]: 4.4 nM

SMILES: O=C(c1ncco1)[C@H]1COc2cc(-c3ccccc3)ccc2C1
- Ki [1]: 20 nM

SMILES: O=C(c1ncco1)C1COc2cc(Oc3ccccc3)ccc2C1 (racemic)
- Ki [1]: 33 nM

SMILES: O=C(c1ncc(I)o1)[C@@H]1COc2cc(Oc3ccccc3)ccc2C1
- Ki [1]: 31 nM

SMILES: COC(=O)c1cccc(-c2cnc(C(=O)C3CCc4cc(Oc5ccccc5)ccc4O3)o2)n1 (single isomer, unassigned; enantiomer 2)
- Ki [1]: 210 nM

SMILES: COC(=O)c1cccc(-c2cnc(C(=O)[C@@H]3COc4cc(Oc5ccccc5)ccc4C3)o2)n1
- Ki [1]: 333 nM

SMILES: O=C(c1ncc(-c2ccccn2)o1)[C@H]1COc2cc(-c3ccccc3)ccc2C1
- Ki [1]: 23 nM

SMILES: O=C(c1ncc(-c2ccccn2)o1)C1CCc2cc(Oc3ccccc3)ccc2O1 (single isomer, unassigned; enantiomer 2) [listing 2 of 2 here]
- IC50 [2]: > 100000 nM
- Ki [1]: 120 nM
- IC50 [3]: 50 nM
- IC50 [6]: > 100000 nM
- IC50 [8]: > 100000 nM

SMILES: O=C(c1ncco1)[C@@H]1COc2cc(OCc3ccccc3)ccc2C1
- Ki [1]: 16 nM

Other lines, results leading:

- Ki [1]: 32 nM
SMILES: O=C(c1ncco1)[C@@H]1COc2cc(-c3ccccc3)ccc2C1

- IC50 [2]: > 100000 nM
- Ki [1]: 18 nM
- IC50 [3]: 90 nM
- Ratio IC50 [4]: > 200
- Ratio IC50 [5]: > 200
- IC50 [6]: > 100000 nM
- Ratio IC50 [7]: > 200
- IC50 [8]: > 100000 nM
SMILES: O=C(c1ncc(-c2ccccn2)o1)[C@H]1COc2cc(Oc3ccccc3)ccc2C1

- Ratio IC50 [4]: > 200
- Ratio IC50 [5]: > 200
- Ratio IC50 [7]: > 200
SMILES: O=C(c1ncc(-c2ccccn2)o1)C1CCc2cc(Oc3ccccc3)ccc2O1 (single isomer, unassigned) [listing 1 of 2 here]

- Ki [1]: 17 nM
SMILES: O=C(c1ncc(-c2ccccn2)o1)C1COc2cc(OCc3ccccc3)ccc2C1 (racemic)

- Ki [1]: 94 nM
SMILES: COC(=O)c1cccc(-c2cnc(C(=O)C3CCc4cc(Oc5ccccc5)ccc4O3)o2)n1 (single isomer, unassigned; enantiomer 1)

- Ratio IC50 [4]: > 200
- Ratio IC50 [5]: > 200
- Ratio IC50 [7]: > 200
SMILES: O=C(c1ncc(-c2ccccn2)o1)C1CCc2cc(Oc3ccccc3)ccc2O1 (single isomer, unassigned; enantiomer 2) [listing 1 of 2 here]

- Ki [1]: 31 nM
SMILES: O=C(c1ncco1)C1CCc2cc(Oc3ccccc3)ccc2O1 (single isomer, unassigned; enantiomer 2)

- Ki [1]: 20 nM
SMILES: O=C(c1ncc(I)o1)[C@H]1COc2cc(Oc3ccccc3)ccc2C1

- Ki [1]: 11 nM
SMILES: O=C(c1ncc(-c2ccccn2)o1)[C@@H]1COc2cc(-c3ccccc3)ccc2C1

- Ki [1]: 20 nM
SMILES: O=C(c1ncco1)[C@H]1COc2cc(OCc3ccccc3)ccc2C1

- IC50 [2]: > 100000 nM
- Ki [1]: 36 nM
- IC50 [3]: 70 nM
- IC50 [6]: > 100000 nM
- IC50 [8]: > 100000 nM
SMILES: O=C(c1ncc(-c2ccccn2)o1)C1CCc2cc(Oc3ccccc3)ccc2O1 (single isomer, unassigned) [listing 2 of 2 here]

- Ki [1]: 17 nM
SMILES: O=C(c1ncc(-c2ccccn2)o1)[C@@H]1COc2cc(OCc3ccccc3)ccc2C1

- IC50 [2]: > 100000 nM
- Ki [1]: 27 nM
- IC50 [3]: 460 nM
- Ratio IC50 [4]: > 200
- Ratio IC50 [5]: > 200
- IC50 [6]: > 100000 nM
- Ratio IC50 [7]: > 200
- IC50 [8]: > 100000 nM
SMILES: O=C(c1ncc(-c2ccccn2)o1)[C@@H]1COc2cc(Oc3ccccc3)ccc2C1

- Ki [9]: 800 nM
SMILES: CCCCCCC(C)OC(=O)C(Br)C(C)=O (configuration not stated)
